# Measured values taken from ChEMBL document CHEMBL1154898, “Hepatoprotective constituents from the roots and stems of Erycibe hainanesis” (J Nat Prod, 2010).
# Active and inactive are the calls of the source. No cut-off for these calls is given here.
# Tested on: not listed separately
# Assay: (§1) Hepatoprotective activity in rat WB-F344 cells assessed as inhibition of D-galactosamine-induced cytotoxicity at 10 uM after 1 hrs by MTT assay relative to control treated before D-galactosamine challenge
# Format: functional
# Details: WB-F344, 1 h
# In short: (§2)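 WB-F344 rat hepatic epithelial stem-like cells, 1 × 10⁴ per well in DMEM with 3% fetal calf serum and penicillin/streptomycin, precultured 24 h at 37 °C in 5% CO₂. Test samples were added in fresh medium for 1 h, then cells were exposed to 40 mM D-galactosamine for 24 h. Readout was MTT 0.5 mg/mL for 3.5 h, formazan dissolved in DMSO, OD at 492 nm. Inhibition (%) = (OD sample − OD control)/(OD normal − OD control) × 100. Values are mean ± SD, n = 3.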
row,SMILES,inhibition at 10 µM
1,COc1cc(C(=O)OC[C@@]2(O)CO[C@@H](OC[C@H]3O[C@@H](Oc4c(OC)cc5ccc(=O)oc5c4OC)[C@H](O)[C@@H](O)[C@@H]3O)[C@@H]2O)cc(OC)c1O [ERYCIBOSIDE F],15.5%
2,COC(=O)c1cc(OC)c2c(c1-c1c(CO)cc(OC)c3c1OCO3)OCO2 [BICYCLOL],11.2%
3,COc1cc(C(=O)O[C@H]2C[C@](O)(C(=O)O)C[C@H](O)[C@H]2OC(=O)/C=C/c2ccc(O)c(O)c2)cc(OC)c1O,42.2%

# Tested on: WB-F344
# Assay: as §1
# Format: functional
# Details: not given
# In short: as §2
row,SMILES,Activity
1,COc1cc(C(=O)OC[C@@]2(O)CO[C@@H](O[C@H]3[C@H](Oc4cc5oc(=O)ccc5cc4OC)O[C@H](CO)[C@@H](O)[C@@H]3O)[C@@H]2O)ccc1O,inactive
2,COc1cc2cc(-c3cc4cc(OC)c(O)cc4oc3=O)c(=O)oc2cc1O,inactive
3,COC(=O)[C@@]1(O)C[C@@H](OC(=O)/C=C/c2ccc(O)c(O)c2)[C@H](O)[C@H](OC(=O)c2cc(OC)c(O)c(OC)c2)C1,inactive

# Tested on: not listed separately
# Assay: Cytotoxicity against rat WB-F344 cells assessed as cell survival rate after 1 hr at 10 uM by MTT assay
# Format: cell-based
# Details: read-out: Survival
# In short: (§3)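 WB-F344 rat hepatic epithelial stem-like cells were seeded at 1 × 10⁴ cells/well in DMEM with 3% FCS, penicillin and streptomycin, and precultured 24 h at 37 °C in 5% CO₂. Test sample was added in fresh medium for 1 h, then 40 mM D-galactosamine for 24 h; parallel wells without D-galactosamine gave cytotoxicity. MTT (0.5 mg/mL) was added for 3.5 h, formazan dissolved in DMSO and read at 492 nm. Survival is % of normal, mean ± SD, n = 3.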
row,SMILES,"viability at 1 h, 10 µM"
1,COc1cc2ccc(=O)oc2cc1O[C@@H]1O[C@H](CO[C@@H]2OC[C@](O)(CO)[C@H]2OC(=O)c2cc(OC)c(O)c(OC)c2)[C@@H](O)[C@H](O)[C@H]1O [ERYCIBOSIDE B],47%

# Tested on: not listed separately
# Assay: Cytotoxicity against rat WB-F344 cells assessed as cell survival rate after 1 hr at 100 uM by MTT assay
# Format: cell-based
# Details: read-out: Survival
# In short: as §3
row,SMILES,"viability at 1 h, 100 µM"
1,COc1cc(C(=O)OC[C@@]2(O)CO[C@@H](OC[C@H]3O[C@@H](Oc4c(OC)cc5ccc(=O)oc5c4OC)[C@H](O)[C@@H](O)[C@@H]3O)[C@@H]2O)cc(OC)c1O [ERYCIBOSIDE F],44%
2,COC(=O)c1cc(OC)c2c(c1-c1c(CO)cc(OC)c3c1OCO3)OCO2 [BICYCLOL],38%
3,COc1cc(C(=O)O[C@H]2C[C@](O)(C(=O)O)C[C@H](O)[C@H]2OC(=O)/C=C/c2ccc(O)c(O)c2)cc(OC)c1O,61%

# Tested on: WB-F344
# Assay: Hepatoprotective activity in rat WB-F344 cells assessed as inhibition of D-galactosamine-induced cytotoxicity at 100 uM after 1 hrs by MTT assay relative to control treated before D-galactosamine challenge
# Details: not given
row,SMILES,Activity
1,COc1cc(C(=O)O[C@@H]2[C@@H](OC(=O)/C=C/c3ccc(O)c(O)c3)C[C@@](O)(C(=O)O)C[C@@H]2O)cc(OC)c1O,inactive
2,CCOC(=O)[C@]1(O)C[C@@H](O)[C@@H](OC(=O)/C=C/c2ccc(O)c(O)c2)[C@H](OC(=O)/C=C/c2ccc(O)c(O)c2)C1,inactive
3,COc1cc2cc(Oc3cc4oc(=O)ccc4cc3OC)c(=O)oc2cc1O,Active
4,CCOC(=O)[C@]1(O)C[C@@H](O)[C@@H](O)[C@H](OC(=O)/C=C/c2ccc(O)c(O)c2)C1,inactive
5,CCCCOC(=O)[C@]1(O)C[C@@H](O)[C@@H](O)[C@H](OC(=O)/C=C/c2ccc(O)c(O)c2)C1,inactive
6,COc1cc2ccc(=O)oc2cc1O[C@@H]1O[C@H](CO)[C@@H](O)[C@H](O)[C@H]1O[C@@H]1OC[C@](O)(COC(=O)c2cc(OC)c(O)c(OC)c2)[C@H]1O,inactive
7,COc1cc(C(=O)OC[C@@]2(O)CO[C@@H](OC[C@H]3O[C@@H](OCCc4ccc(O)cc4)[C@H](O)[C@@H](O)[C@@H]3O)[C@@H]2O)cc(OC)c1O,inactive
8,COc1cc(C(=O)O)ccc1O,inactive
9,COC(=O)[C@]1(O)C[C@@H](O)[C@@H](O)[C@H](OC(=O)/C=C/c2ccc(O)c(O)c2)C1,inactive
10,O=C(O)c1ccc(O)c(O)c1,inactive
11,COc1cc(C(=O)OC[C@@]2(O)CO[C@@H](OC[C@H]3O[C@@H](OC(C)C)[C@H](O)[C@@H](O)[C@@H]3O)[C@@H]2O)cc(OC)c1O,inactive
12,O=C(O)/C=C/c1ccc(O)c(O)c1,inactive
13,COc1cc(C(=O)OC[C@@]2(O)CO[C@@H](OC[C@H]3O[C@@H](Oc4cc(OC)c(OC)c(OC)c4)[C@H](O)[C@@H](O)[C@@H]3O)[C@@H]2O)cc(OC)c1O,inactive
14,COc1cc(C(=O)OC[C@@]2(O)CO[C@@H](OC[C@H]3O[C@@H](Oc4cc5oc(=O)ccc5cc4OC)[C@H](O)[C@@H](O)[C@@H]3O)[C@@H]2O)ccc1O,inactive
15,COc1cc2ccc(=O)oc2cc1O[C@@H]1O[C@H](CO[C@@H]2OC[C@](O)(COC(=O)c3cc(OC)c(O)c(OC)c3)[C@H]2O)[C@@H](O)[C@H](O)[C@H]1O,inactive
16,COc1cc(C(=O)O[C@H]2C[C@](O)(C(=O)O)C[C@H](OC(=O)/C=C/c3ccc(O)c(O)c3)[C@H]2O)cc(OC)c1O,inactive
17,O=C(/C=C/c1ccc(O)cc1)NCCc1ccc(O)cc1,inactive
18,COc1cc(/C=C/C(=O)NCCc2ccc(O)cc2)ccc1O,inactive
19,O=C(/C=C/c1ccc(O)c(O)c1)O[C@@H]1C[C@](O)(C(=O)O)C[C@@H](O)[C@H]1O,inactive
